In ChEMBL document CHEMBL1921722, “In vitro and in vivo evaluation of select kahalalide F analogs with antitumor and antifungal activities” (Bioorg Med Chem, 2011):
Activity calls are given as the source filed them.

What was measured:
MDA-MB-435 [1] = experiment: Cytotoxicity against human MDA-MB-435 cells assessed as cell growth at 8 uM by sulforhodamine B assay relative to control; type: functional; conditions: read-out: Activity
HCT-15 = experiment: Cytotoxicity against human HCT15 cells by sulforhodamine B assay; type: functional
Method in brief: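 Run by the NCI Developmental Therapeutics Program on its 60-line human tumour cell panel using the standard procedure. Compounds went through a single-concentration prescreen first, and those active by NCI criteria went on to a five-concentration growth-inhibition test. GI50 is the concentration that cuts growth of treated cells to half that of untreated control cells.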

MDA-MB-231 = experiment: Cytotoxicity against human MDA-MB-231 cells assessed as cell growth at 80 nM by sulforhodamine B assay relative to control; type: functional; conditions: read-out: Activity
Staphylococcus aureus = experiment: Antimicrobial activity against methicillin-resistant Staphylococcus aureus ATCC 43300 by CLSI method; type: functional, organism-based
HOP-92 = experiment: Cytotoxicity against human HOP92 cells assessed as cell growth at 8 nM by sulforhodamine B assay relative to control; type: functional; conditions: read-out: Activity
SK-OV-3 = experiment: Cytotoxicity against human SKOV3 cells assessed as cell growth at 800 nM by sulforhodamine B assay relative to control; type: functional; conditions: read-out: Activity
K562 [2] = experiment: Cytotoxicity against human K562 cells assessed as cell growth at 80 uM by sulforhodamine B assay relative to control; type: functional; conditions: read-out: Activity
A498 = experiment: Cytotoxicity against human A498 cells assessed as cell growth at 800 nM by sulforhodamine B assay relative to control; type: functional; conditions: read-out: Activity
Method in brief: (§1)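 Run at NCI in the DTP 60-cell-line human tumor panel by standard procedure. Compounds were first screened at a single concentration, then tested at five tenfold-spaced concentrations. GI50 is the concentration reducing treated-cell growth to half that of untreated controls; TGI is the concentration completely halting growth.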

EKVX = experiment: Cytotoxicity against human EKVX cells assessed as cell growth at 80 uM by sulforhodamine B assay relative to control; type: functional; conditions: read-out: Activity
U-251 = experiment: Cytotoxicity against human U251 cells by sulforhodamine B assay; type: functional
Method in brief: (§2)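 NCI Developmental Therapeutics Program 60-cell-line human tumor panel screen, run at NCI. A single-concentration pre-screen was followed by a five-concentration dose-response in 10-fold steps. GI50 is the concentration that reduces growth of treated cells to half that of untreated control cells. TGI is the concentration that completely halts growth.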

NCI-H322M [3] = experiment: Cytotoxicity against human NCI-H322M cells assessed as cell growth at 80 nM by sulforhodamine B assay relative to control; type: functional; conditions: read-out: Activity
SK-MEL-28 = experiment: Cytotoxicity against human SK-MEL-28 cells assessed as cell growth at 8 uM by sulforhodamine B assay relative to control; type: functional; conditions: read-out: Activity
SK-MEL-5 [4] = experiment: Cytotoxicity against human SK-MEL-5 cells assessed as cell growth at 800 nM by sulforhodamine B assay relative to control; type: functional; conditions: read-out: Activity
COLO 205 = experiment: Cytotoxicity against human COLO205 cells assessed as cell growth at 8 uM by sulforhodamine B assay relative to control; type: functional; conditions: read-out: Activity; method in brief: as §1
OVCAR-5 = experiment: Cytotoxicity against human OVCAR5 cells assessed as cell growth at 8 nM by sulforhodamine B assay relative to control; type: functional; conditions: read-out: Activity
Escherichia coli = experiment: Antimicrobial activity against Escherichia coli ATCC 35218 by CLSI method; type: functional, organism-based
M14 [5] = experiment: Cytotoxicity against human M14 cells assessed as cell growth at 80 nM by sulforhodamine B assay relative to control; type: functional; conditions: read-out: Activity
SNB-19 [6] = experiment: Cytotoxicity against human SNB19 cells assessed as cell growth at 80 uM by sulforhodamine B assay relative to control; type: functional; conditions: read-out: Activity
RPMI-8226 = experiment: Cytotoxicity against human RPMI8226 cells assessed as cell growth at 80 nM by sulforhodamine B assay relative to control; type: functional; conditions: read-out: Activity
SK-MEL-5 [7] = experiment: Cytotoxicity against human SK-MEL-5 cells by sulforhodamine B assay; type: functional; method in brief: as §2
HL-60(TB) [8] = experiment: Cytotoxicity against human HL-60(TB) cells by sulforhodamine B assay; type: functional
Method in brief: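 NCI Developmental Therapeutics Program 60-cell-line human tumor panel, standard procedure. Single-concentration prescreen first; active compounds then tested at five concentrations. GI50 is the concentration reducing growth of treated cells to half that of untreated controls.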

SF-295 = experiment: Cytotoxicity against human SF295 cells assessed as cell growth at 800 nM by sulforhodamine B assay relative to control; type: functional; conditions: read-out: Activity
HOP-62 = experiment: Cytotoxicity against human HOP62 cells assessed as cell growth at 800 nM by sulforhodamine B assay relative to control; type: functional; conditions: read-out: Activity
NCI-H322M [9] = experiment: Cytotoxicity against human NCI-H322M cells assessed as cell growth at 800 nM by sulforhodamine B assay relative to control; type: functional; conditions: read-out: Activity
NCI-H322M [10] = experiment: Cytotoxicity against human NCI-H322M cells assessed as cell growth at 8 uM by sulforhodamine B assay relative to control; type: functional; conditions: read-out: Activity
NCI-H226 [11] = experiment: Cytotoxicity against human NCI-H226 cells assessed as cell growth at 800 nM by sulforhodamine B assay relative to control; type: functional; conditions: read-out: Activity
M14 [12] = experiment: Cytotoxicity against human M14 cells assessed as cell growth at 80 uM by sulforhodamine B assay relative to control; type: functional; conditions: read-out: Activity
HCC 2998 = experiment: Cytotoxicity against human HCC2998 cells assessed as cell growth at 80 uM by sulforhodamine B assay relative to control; type: functional; conditions: read-out: Activity
IGROV-1 = experiment: Cytotoxicity against human IGROV1 cells assessed as cell growth at 800 nM by sulforhodamine B assay relative to control; type: functional; conditions: read-out: Activity
UO-31 = experiment: Cytotoxicity against human UO31 cells by sulforhodamine B assay; type: functional; method in brief: as §2
MOLT-4 = experiment: Cytotoxicity against human MOLT4 cells assessed as cell growth at 800 nM by sulforhodamine B assay relative to control; type: functional; conditions: read-out: Activity
NCI-H226 [13] = experiment: Cytotoxicity against human NCI-H226 cells assessed as cell growth at 80 uM by sulforhodamine B assay relative to control; type: functional; conditions: read-out: Activity
SNB-19 [14] = experiment: Cytotoxicity against human SNB19 cells assessed as cell growth at 8 uM by sulforhodamine B assay relative to control; type: functional; conditions: read-out: Activity
HL-60(TB) [15] = experiment: Cytotoxicity against human HL-60(TB) cells assessed as cell growth at 80 uM by sulforhodamine B assay relative to control; type: functional; conditions: read-out: Activity
NCI-H460 = experiment: Cytotoxicity against human NCI-H460 cells assessed as cell growth at 8 nM by sulforhodamine B assay relative to control; type: functional; conditions: read-out: Activity
MDA-MB-435 [16] = experiment: Cytotoxicity against human MDA-MB-435 cells assessed as cell growth at 80 nM by sulforhodamine B assay relative to control; type: functional; conditions: read-out: Activity
K562 [17] = experiment: Cytotoxicity against human K562 cells assessed as cell growth at 8 uM by sulforhodamine B assay relative to control; type: functional; conditions: read-out: Activity
SF-539 = experiment: Cytotoxicity against human SF539 cells assessed as cell growth at 80 uM by sulforhodamine B assay relative to control; type: functional; conditions: read-out: Activity
MDA-MB-435 [18] = experiment: Cytotoxicity against human MDA-MB-435 cells assessed as cell growth at 800 nM by sulforhodamine B assay relative to control; type: functional; conditions: read-out: Activity

With `C/C=C1\NC(=O)[C@H](Cc2ccccc2)NC(=O)[C@@H](C(C)C)NC(=O)[C@@H]([C@@H](C)CC)NC(=O)[C@H](NC(=O)[C@H](NC(=O)[C@H](CCCNCc2ccc(F)c(C)c2)NC(=O)[C@H]2CCCN2C(=O)[C@H](NC(=O)[C@@H](NC(=O)[C@@H](NC(=O)[C@H](NC(=O)CCCC(C)C)C(C)C)[C@@H](C)O)C(C)C)C(C)C)[C@@H](C)CC)[C@@H](C)OC(=O)[C@H](C(C)C)NC1=O` the growth at 8 µM (MDA-MB-435 [1]) was -95%, the LC50 (HCT-15) was 1380 nM and the GI50 (HCT-15; read-out: GI50) was 181 nM. The TGI (HCT-15; read-out: TGI) was 419 nM, the GI50 (HCT-15; read-out: pGI50 (converted)) was 182 nM and the TGI (HCT-15; read-out: pTGI (converted)) was 417 nM. The growth at 0.08 µM (MDA-MB-231) was 98%, the Activity (Staphylococcus aureus) was “inactive” and the growth at 0.008 µM (HOP-92) was 104%. It also gave a growth at 0.8 µM (SK-OV-3) of -46%, a growth at 80 µM (K562 [2]) of -14% and a growth at 0.8 µM (A498) of 96%. It also gave a growth at 80 µM (EKVX) of -59%, a GI50 (U-251) of 363 nM and an LC50 (U-251) of 3160 nM. For the same molecule, the TGI (U-251; read-out: pTGI (converted)) was 1260 nM, the growth at 0.08 µM (NCI-H322M [3]) was 95% and the growth at 8 µM (SK-MEL-28) was -83%. It also gave a growth at 0.8 µM (SK-MEL-5 [4]) of 83%, a growth at 8 µM (COLO 205) of -76% and a growth at 0.008 µM (OVCAR-5) of 107%. The Activity (Escherichia coli) was “inactive”, the growth at 0.08 µM (M14 [5]) was 99% and the growth at 80 µM (SNB-19 [6]) was -66%. The growth at 0.08 µM (RPMI-8226) was 129%, the GI50 (SK-MEL-5 [7]) was 1150 nM and the LC50 (SK-MEL-5 [7]) was 3980 nM. The TGI (SK-MEL-5 [7]; read-out: pTGI (converted)) was 2140 nM, the GI50 (HL-60(TB) [8]) was 1580 nM and the TGI (HL-60(TB) [8]; read-out: pTGI (converted)) was 3090 nM. The growth at 0.8 µM (SF-295) was 89%, the growth at 0.8 µM (HOP-62) was 87% and the growth at 0.8 µM (NCI-H322M [9]) was -90%. It also gave a growth at 8 µM (NCI-H322M [10]) of -95%, a growth at 0.8 µM (NCI-H226 [11]) of 98% and a growth at 80 µM (M14 [12]) of -49%. It also gave a growth at 80 µM (HCC 2998) of -88%, a growth at 0.8 µM (IGROV-1) of 48% and a GI50 (UO-31) of 1320 nM. It also gave a TGI (UO-31; read-out: pTGI (converted)) of 2630 nM, a growth at 0.8 µM (MOLT-4) of 96% and a growth at 80 µM (NCI-H226 [13]) of -18%. It also gave a growth at 8 µM (SNB-19 [14]) of -84%, a growth at 80 µM (HL-60(TB) [15]) of -37% and a growth at 0.008 µM (NCI-H460) of 104%. For the same molecule, the growth at 0.08 µM (MDA-MB-435 [16]) was 103%, the growth at 8 µM (K562 [17]) was -43% and the growth at 80 µM (SF-539) was -62%. It also gave a growth at 0.8 µM (MDA-MB-435 [18]) of 83%.
